Nine compounds from ChEMBL document CHEMBL1156416, “Influence of high mutation rates on the mechanisms and dynamics of in vitro and in vivo resistance development to single or combined antipseudomonal agents” (Antimicrob Agents Chemother, 2007) can be followed below.

Values after ≈ are worked out from the molar mass of the structure shown. Active and inactive are the calls of the source. No cut-off for these calls is given here.

Series [1] has as its system Pseudomonas aeruginosa. In words: Antibacterial activity against Pseudomonas aeruginosa PAOdeltamutS by Etest. Type of series: functional. The method, boiled down:
(§1)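 Etest strips were applied on Mueller-Hinton agar following the manufacturer's recommendations. For PAOΔmutS, the MIC read was that of the main population, ignoring resistant colonies growing within the inhibition ellipse.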

In series [2] the test system is Pseudomonas aeruginosa. The experiment in a line: Antibacterial activity against Pseudomonas aeruginosa PAO1 by Etest. Type of series: functional. In a few lines:
as §1

In series [3] the test system is Pseudomonas aeruginosa. In words: Antibacterial activity against Pseudomonas aeruginosa PAOdeltamutS infected in C57BL/6J mouse assessed as mortality at 10 mg/kg, ip administered every 6 hrs. To be noted: route intraperitoneal. Type of series: functional.
Series [4] concerns Pseudomonas aeruginosa. The experiment in a line: Antibacterial activity against Pseudomonas aeruginosa PAOdeltamutS infected in C57BL/6J mouse assessed as lung bacterial count at 10 mg/kg, ip administered every 6 hrs. Type of series: functional, organism-based. On the set-up: dose 10 mg/kg.
Series [5] is described as follows: fAUC (0 to 24 hrs)/MIC ratio in Pseudomonas aeruginosa PAOdeltamutS infected C57BL/6J mouse at 10 mg/kg, ip administered every 6 hrs. Type of series: functional. To be noted: route intraperitoneal.
A short description of series [6]: fCmax/MIC ratio in Pseudomonas aeruginosa PAO1 infected C57BL/6J mouse at 10 mg/kg, ip administered every 6 hrs. Type of series: functional. The settings on record: route intraperitoneal.
Series [7] relates to Mus musculus. The experiment in a line: fAUC (0 to 24 hrs) in Pseudomonas aeruginosa PAO1 infected C57BL/6J mouse at 10 mg/kg, ip administered every 6 hrs. The format is ADME, organism-based. On the set-up: dose 10 mg/kg, route intraperitoneal. The settings on record: in vivo.
Series [8] is described as follows: fCmax/MIC ratio in Pseudomonas aeruginosa PAOdeltamutS infected C57BL/6J mouse at 10 mg/kg, ip administered every 6 hrs. To be noted: route intraperitoneal. Type of series: functional.
A short description of series [9]: fAUC (0 to 24 hrs)/MIC ratio in Pseudomonas aeruginosa PAO1 infected C57BL/6J mouse at 10 mg/kg, ip administered every 6 hrs. Type of series: functional. The settings on record: route intraperitoneal.
Series [10] concerns Pseudomonas aeruginosa. The experiment in a line: Antibacterial activity against Pseudomonas aeruginosa PAO1 infected in C57BL/6J mouse assessed as lung bacterial count at 10 mg/kg, ip administered every 6 hrs. On the set-up: dose 10 mg/kg. Type of series: functional, organism-based.
The test system of series [11] is Mus musculus. The experiment in a line: fCmax in Pseudomonas aeruginosa PAO1 infected C57BL/6J mouse at 10 mg/kg, ip administered every 6 hrs. The settings on record: in vivo. Type of series: ADME, organism-based. On the set-up: dose 10 mg/kg, route intraperitoneal.
Series [12] is described as follows: Half life of free unbound fraction in Pseudomonas aeruginosa PAO1 infected C57BL/6J mouse at 10 mg/kg, ip administered every 6 hrs. The format is ADME, organism-based. To be noted: in vivo, read-out: t1/2 unbound fraction (converted). On the set-up: dose 10 mg/kg, route intraperitoneal.
The subject of series [13] is Pseudomonas aeruginosa. In words: Antibacterial activity against Pseudomonas aeruginosa PAO1 infected in C57BL/6J mouse assessed as mortality at 10 mg/kg, ip administered every 6 hrs. Type of series: functional. The settings on record: route intraperitoneal.
The subject of series [14] is Pseudomonas aeruginosa. In words: Antibacterial activity against Pseudomonas aeruginosa PAOdeltamutS infected in C57BL/6J mouse assessed as mortality at 20 mg/kg, ip administered every 6 hrs. The format is functional. To be noted: route intraperitoneal.
Series [15] concerns Pseudomonas aeruginosa. The experiment in a line: Antibacterial activity against Pseudomonas aeruginosa PAO1 infected in C57BL/6J mouse assessed as mortality at 20 mg/kg, ip administered every 6 hrs. To be noted: route intraperitoneal. Type of series: functional.
In series [16] the test system is Mus musculus. In words: fCmax in Pseudomonas aeruginosa PAO1 infected C57BL/6J mouse at 70 mg/kg, ip administered every 3 hrs. The format is ADME, organism-based. On the set-up: dose 70 mg/kg, route intraperitoneal. To be noted: in vivo.
The test system of series [17] is Pseudomonas aeruginosa. The experiment in a line: Antibacterial activity against Pseudomonas aeruginosa PAO1 infected in C57BL/6J mouse assessed as lung bacterial count at 70 mg/kg, ip administered every 3 hrs. The format is functional, organism-based. On the set-up: dose 70 mg/kg. The method, boiled down:
(§2)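 Female C57BL/6J mice (20–25 g) were anesthetized with ketamine/xylazine ip. They were inoculated transtracheally with about 2 × 10⁴ cells embedded in agarose beads. Ceftazidime 70 mg/kg every 3 h (or sterile water placebo) started 24 h after inoculation and ran for 3 days, 30 mice per group in two experiments. Lungs were taken 24 h after treatment ended, homogenized in saline, diluted 1/10 serially and plated on MHA; median counts were reported.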

Series [18] in a line: fCmax/MIC ratio in Pseudomonas aeruginosa PAO1 infected C57BL/6J mouse at 70 mg/kg, ip administered every 3 hrs. Type of series: functional. The settings on record: route intraperitoneal.
Series [19] has as its system Pseudomonas aeruginosa. The experiment in a line: Antibacterial activity against Pseudomonas aeruginosa PAOdeltamutS infected in C57BL/6J mouse assessed as mortality at 70 mg/kg, ip administered every 3 hrs. The format is functional. To be noted: route intraperitoneal. In a few lines: (§3)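 Female C57BL/6J mice (20–25 g) were infected transtracheally under ketamine/xylazine with about 2 × 10⁴ agarose-bead-embedded cells. Beginning 24 h later, they received ceftazidime 70 mg/kg every 3 h or a sterile water placebo for 3 days. There were 30 mice per group from two independent experiments of 15. Mortality was recorded as the percentage of animals per group.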

The test system of series [20] is Mus musculus. The experiment in a line: fAUC (0 to 24 hrs) in Pseudomonas aeruginosa PAO1 infected C57BL/6J mouse at 70 mg/kg, ip administered every 3 hrs. The format is ADME, organism-based. To be noted: in vivo. On the set-up: dose 70 mg/kg, route intraperitoneal.
A short description of series [21]: fCmax/MIC ratio in Pseudomonas aeruginosa PAOdeltamutS infected C57BL/6J mouse at 70 mg/kg, ip administered every 3 hrs. Type of series: functional. The settings on record: route intraperitoneal.
Series [22] deals with Pseudomonas aeruginosa. The experiment in a line: Antibacterial activity against Pseudomonas aeruginosa PAOdeltamutS infected in C57BL/6J mouse assessed as lung bacterial count at 70 mg/kg, ip administered every 3 hrs. Type of series: functional, organism-based. On the set-up: dose 70 mg/kg. In a few lines: as §2
The subject of series [23] is Pseudomonas aeruginosa. In words: f%T>MIC in Pseudomonas aeruginosa PAO1 infected C57BL/6J mouse at 70 mg/kg, ip administered every 3 hrs. The format is functional. The settings on record: route intraperitoneal.
Series [24] in a line: Half life of free unbound fraction in Pseudomonas aeruginosa PAO1 infected C57BL/6J mouse at 70 mg/kg, ip administered every 3 hrs. Type of series: ADME, organism-based. On the set-up: dose 70 mg/kg, route intraperitoneal. The settings on record: in vivo, read-out: t1/2 unbound fraction (converted).
Series [25] can be described thus: fAUC (0 to 24 hrs)/MIC ratio in Pseudomonas aeruginosa PAO1 infected C57BL/6J mouse at 70 mg/kg, ip administered every 3 hrs. The format is functional. To be noted: route intraperitoneal.
Series [26] deals with Pseudomonas aeruginosa. In words: Antibacterial activity against Pseudomonas aeruginosa PAO1 infected in C57BL/6J mouse assessed as mortality at 70 mg/kg, ip administered every 3 hrs. The format is functional. To be noted: route intraperitoneal. The method, boiled down: as §3
Series [27] in a line: fAUC (0 to 24 hrs)/MIC ratio in Pseudomonas aeruginosa PAOdeltamutS infected C57BL/6J mouse at 70 mg/kg, ip administered every 3 hrs. Type of series: functional. To be noted: route intraperitoneal.

Take `CN(C)[C@@H]1C(O)=C(C(N)=O)C(=O)[C@@]2(O)C(O)=C3C(=O)c4c(O)cccc4[C@@](C)(O)[C@H]3C[C@@H]12` [TETRACYCLINE]: the MIC against Pseudomonas aeruginosa [1] and in the series with Pseudomonas aeruginosa [2] was 24 µg/mL (≈ 54 µM) each time.

Turning to `C[C@H]1[C@H](NC(=O)/C(=N\OC(C)(C)C(=O)O)c2csc(N)n2)C(=O)N1S(=O)(=O)O` [AZTREONAM], the MIC in the series with Pseudomonas aeruginosa [1] and in the series on Pseudomonas aeruginosa [2] was 1.5 µg/mL (≈ 3.44 µM) throughout.

On to `NC[C@H]1O[C@H](O[C@H]2[C@H](O)[C@@H](O[C@H]3O[C@H](CO)[C@@H](O)[C@H](N)[C@H]3O)[C@H](N)C[C@@H]2N)[C@H](N)C[C@@H]1O` [TOBRAMYCIN], for which the mortality (commonly the percentage killed) at 10 mg/kg came out at 60% in the series on Pseudomonas aeruginosa [3] and 66.7% in the series with Pseudomonas aeruginosa [13]. Moreover, the “f %t > MIC” value with Pseudomonas aeruginosa [4] and in the series on Pseudomonas aeruginosa [10] was “Active” throughout. Moreover, the fAUC/MIC in series [5] and in [9] was 43 each time. Moreover, the “fc max/MIC” value in series [6] and in [8] was 19 in each case. The compound further returned a fAUC in the series on Mus musculus [7] of 42.96 µg·h/mL. For the same compound, the minimum inhibitory concentration (MIC) in the series on Pseudomonas aeruginosa [1] and in the series with Pseudomonas aeruginosa [2] was 1 µg/mL (≈ 2.14 µM) in each case. Moreover, in the series with Mus musculus [11], the fc max is given as 19.07 mg/L. The half-life in [12] is 33 min.

`C[C@@H](O)[C@H]1C(=O)N2C(C(=O)O)=C(S[C@@H]3CN[C@H](C(=O)N(C)C)C3)[C@H](C)[C@H]12` [MEROPENEM]: the values for the minimal inhibitory concentration (MIC) against Pseudomonas aeruginosa [1] and in the series on Pseudomonas aeruginosa [2] were 0.75 µg/mL (≈ 1.96 µM) and 0.5 µg/mL (≈ 1.3 µM), respectively.

Consider `O=C(O)c1cn(C2CC2)c2cc(N3CCNCC3)c(F)cc2c1=O` [CIPROFLOXACIN], for which the mortality at 20 mg/kg with Pseudomonas aeruginosa [14] and with Pseudomonas aeruginosa [15] was 26.7% each time. In addition, the lowest concentration to inhibit growth with Pseudomonas aeruginosa [1] (MIC) was 0.12 µg/mL (≈ 0.362 µM).

For the compound `CC(C)(O/N=C(\C(=O)N[C@@H]1C(=O)N2C(C(=O)[O-])=C(C[n+]3ccccc3)CS[C@H]12)c1csc(N)n1)C(=O)O` [CEFTAZIDIME], the fc max with Mus musculus [16] came out at 183.1 mg/L; in [18], 183; in series [21], 183. Also, the outcome with Pseudomonas aeruginosa [17] and in the series on Pseudomonas aeruginosa [22] was Active. Besides, the MIC in the series on Pseudomonas aeruginosa [1] and with Pseudomonas aeruginosa [2] was 1 µg/mL (≈ 1.83 µM) throughout. Further, the mortality at 70 mg/kg worked out at 43.3% in the series on Pseudomonas aeruginosa [19] and 56.7% in the series with Pseudomonas aeruginosa [26]. This compound also came in with a fAUC in the series with Mus musculus [20] of 593.6 µg·h/mL. The “f %t > MIC” value in the series on Pseudomonas aeruginosa [23] stood at 54%. In series [24], the half-life is 24 min. For the same compound, the fAUC/MIC in [25] and in series [27] was 594 in each case.

As to `O=C(N[C@H](CO)[C@H](O)c1ccc([N+](=O)[O-])cc1)C(Cl)Cl` [CHLORAMPHENICOL], the minimum inhibitory concentration (MIC) in the series on Pseudomonas aeruginosa [1] and in the series with Pseudomonas aeruginosa [2] was 32 µg/mL (≈ 99 µM) in each case.

On to `C[C@@H](O)[C@H]1C(=O)N2C(C(=O)O)=C(SCCNC=N)C[C@H]12` [IMIPENEM ANHYDROUS], for which the MIC in the series on Pseudomonas aeruginosa [1] and in the series with Pseudomonas aeruginosa [2] was 1.5 µg/mL (≈ 5.01 µM) throughout.

Consider `CO/N=C(\C(=O)N[C@@H]1C(=O)N2C(C(=O)[O-])=C(C[N+]3(C)CCCC3)CS[C@H]12)c1csc(N)n1`, for which the MIC against Pseudomonas aeruginosa [1] and against Pseudomonas aeruginosa [2] was 1 µg/mL (≈ 2.08 µM) in each case.
